Source: PubChem
PGC1a acetyl inh: inhibitors of PGC1a acetylation signal, primary screen, cell-based, U2OS, AlphaScreen, inhibitor mode; AlphaScreen anti-acetyl-lysine; with virally co-expressed GCN5 acetyltransferase; inhibition, % at 15.6 µM; hit rate 0.17% among 350,000;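 active = every replicate shows inhibition of at least 40%; inconclusive = mean inhibition at least 40% but some replicate below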;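 also: 0% = neutral control wells and 100% = positive control wells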
S100A4 MyoIIA: inhibitors of S100A4-myosin IIA peptide binding, primary screen, biochemical, fluorescence polarization, TAMRA-MyoIIA peptide. Protein S100-A4 (Homo sapiens), P26447. inhibition, % at 10.7 µM. hit rate 0.14% among 360,000;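 active = mean inhibition of at least 70% across replicates, with every replicate also reaching that level; inconclusive = mean inhibition reaches 70% but some replicates fall short; inactive = mean inhibition below 70%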
Target sequence (P26447 whole entry, looked up): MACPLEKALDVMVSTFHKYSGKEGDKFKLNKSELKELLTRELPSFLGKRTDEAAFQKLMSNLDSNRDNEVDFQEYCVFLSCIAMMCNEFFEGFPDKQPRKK
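Test system: S100A4 monomer protein. Medium: HEPES buffer with Ca2+, pH 7.2. Reagent: fluorescent myosin IIA peptide, 5 nM. Compound dosing: single-point compound testing. Timing: 5 min between mix addition and reading. Benchmarks: DMSO neutral and TFP positive wells.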
DENV2 CPE: inhibitors of DENV2 cytopathic effect, primary screen, cell-based, plate reader, single concentration | DENV2-infected cells, cytopathic effect rescue | CPE inhibition, % at 9.99 µM | hit rate 1.7% among 350,000; in the data active = CPE inhibition above about 20%, passing the limit was not always enough; inconclusive = no clear call, values can overlap the other calls; tested in BHK-21 cells;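 also: 0% = median of neutral control wells and 100% = median of positive control wells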
C2C12 statin: suppressors of statin myotoxicity in C2C12 myotubes, primary screen, cell-based, single point, plate reader; C2C12 myotubes + simvastatin, ATP luminescence, 48 h; scaled: DMSO 0, geranylgeraniol control 100; rescue of ATP level, % at 7.49 µM; hit rate 0.78% among 330,000;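 active = mean ATP rescue above about 67%, or every replicate alone reaching that limit, limit read from the data, passing the limit was not always enough; inconclusive = no clear call, values can overlap the other calls; inactive = mean under the limit and some replicate under it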;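 also: myotubes were challenged with 10 µM simvastatin during compound exposure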
SIRT5 block: SIRT5 desuccinylase inhibitors, primary screen, biochemical, fluorescence imaging, single point, set 5; AID 652115, 2013; inhibition, % at 15 µM; NAD-dependent protein deacylase sirtuin-5, mitochondrial (Homo sapiens), Q9NXA8; Purified SirT5, succinyl-peptide AMC, trypsin-coupled fluorescence; hit rate 1.1% among 330,000; in the data active = inhibition above about 15%; inconclusive = no clear call, values can overlap the other calls
Target sequence (Q9NXA8 whole entry, looked up): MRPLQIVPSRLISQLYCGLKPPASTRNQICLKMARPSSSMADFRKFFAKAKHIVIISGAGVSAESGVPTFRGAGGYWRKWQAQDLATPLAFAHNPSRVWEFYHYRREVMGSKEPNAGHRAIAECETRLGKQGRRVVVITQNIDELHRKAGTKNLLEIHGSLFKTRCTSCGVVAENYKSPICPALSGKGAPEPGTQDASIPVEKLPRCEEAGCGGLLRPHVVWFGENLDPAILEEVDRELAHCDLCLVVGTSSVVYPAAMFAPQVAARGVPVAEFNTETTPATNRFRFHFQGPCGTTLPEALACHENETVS
An asterisk follows results filed as active; ? = inconclusive; . = no result shown; ! = a repeat was not active. Only some compounds are listed: those with a hit (about 2.9% of all), similar ones and a draw of the others.

SMILES	PGC1a acetyl inh	S100A4 MyoIIA	DENV2 CPE	C2C12 statin	SIRT5 block
CCCCCCCCN1C(=O)[C@H](CC(=O)NCc2cccc(C(F)(F)F)c2)C[C@@]2(C(=O)OC)CC(C)(C)CC=C12	.	-4	44*	.	15
C[C@@H]1CN([C@@H](C)CO)C(=O)c2cc(NS(C)(=O)=O)ccc2O[C@H]1CN(C)Cc1ccc(-c2ccccc2)cc1	-1	-6	32*	11	2
CN(C[C@H]1[C@@H](c2ccccc2)[C@H](CO)N1C(=O)C1CCC1)C(=O)c1ccccn1	-5	13	6	22	6
COc1cccc(S(=O)(=O)Nc2ccc3c(c2)C(=O)N(C)C[C@@H](OC)[C@@H](C)CN[C@H](C)CO3)c1	-6	-3	22*	2	-3
CCNC(=O)C[C@@H]1CC[C@@H]2[C@H](COc3ccc(NC(=O)c4cscn4)cc3C(=O)N2C)O1	2	12	24*	-16	-1
CCCC(=O)Nc1ccc2c(c1)C(=O)N(C)C[C@@H](OC)[C@H](C)CN(Cc1ccccn1)[C@H](C)CO2	3	5	5	-3	-5
COc1ccc(NC(=O)N(C)C[C@@H]2OCc3cnnn3CCCC(=O)N([C@@H](C)CO)C[C@@H]2C)cc1	4	-5	24*!	-2	-2
C[C@H](CO)N1C[C@H](C)[C@@H](CN(C)S(=O)(=O)c2cccs2)OCCCC[C@H](C)Oc2ccc(NS(=O)(=O)c3cccs3)cc2C1=O	-4	-8	-1	.	9
CC(=O)Nc1ccccc1OCCCN1CCC(C(O)(c2ccccc2)c2ccccc2)CC1	.	-1	4	.	1
C[C@@H]1CN([C@@H](C)CO)C(=O)c2cc(C#C[C@@H](C)O)cnc2O[C@H]1CN(C)C(=O)Cc1ccncc1	7	87*	-2	2	1
CC1CCN(CCOCCOc2ccc(Br)cc2Cl)CC1	-6	.	.	-24	.
O=C(c1cccc(F)c1)N1C[C@@H]2[C@H](c3ccccc31)[C@@H](CO)N2C(=O)C1CC1	1	-2	55*	5	0
COc1ccc(-c2c(C#Cc3ccc(N(C)C)cc3)c3ccccc3n2C)cc1	-5	6	-1	7	.
O=C(N[C@@H]1CC[C@H](CC(=O)N2CCN(c3ccccc3)CC2)O[C@H]1CO)c1ccccc1	-8	22	?	-17	-26
Cc1c(NC(=O)c2cccc(NC(=O)Cc3ccc(Cl)cc3)c2)c(=O)n(-c2ccccc2)n1C	3	-2	-5	12	-4
COc1ccc(NC(=O)N(C)C[C@@H]2Oc3ccc(NC(=O)Nc4ccc(F)cc4)cc3CC(=O)N([C@@H](C)CO)C[C@@H]2C)cc1	-1	4	50*	16	0
COc1ccc(NC(=O)CN2c3cccc4cccc(c34)S2(=O)=O)cc1	-2	.	.	99*	.
CO[C@H]1CN(C)C(=O)c2ccc(NC(C)=O)cc2OC[C@@H](C)N(Cc2cncnc2)C[C@H]1C	9	4	6	9	-1
C[C@@H]1CN([C@H](C)CO)S(=O)(=O)c2ccc(C#Cc3ccncc3)cc2O[C@@H]1CN(C)C(=O)C1CC1	-1	-4	30*	-9	2
C[C@H]1CN([C@@H](C)CO)C(=O)c2cc(NC(=O)CCCCCC(=O)Nc3ccccc3N)ccc2O[C@H]1CN(C)Cc1ccc(-c2ccccc2)cc1	-6	.	.	.	.
CN1CCN(c2ncnc3c2ncn3[C@H]2CN(Cc3ccc(Cl)cc3)C[C@@H](CO)O2)CC1	.	3	35*	0	.
NC(=O)CC(NC(=O)Cc1cccc2ccccc12)c1ccc(NCCc2ccccc2F)c([N+](=O)[O-])c1 (stereo unspecified)	.	1	21*	16	.
CCCC(=O)Nc1ccc2c(c1)OC[C@@H](C)N(C(=O)CC1CC1)C[C@H](C)[C@@H](OC)CN(C)C2=O	-4	12	2	3	2
C/C=C/c1ccc([C@H]2[C@@H](CO)N(C(=O)Nc3ccccc3F)[C@H]2C#N)cc1	-3	89*	2	-1	4
O=C1c2cccc([N+](=O)[O-])c2C(=O)N1c1cccnc1	6	8	.	.	20*
SMILES	PGC1a acetyl inh	S100A4 MyoIIA	DENV2 CPE	C2C12 statin	SIRT5 block
C[C@H](CO)N1C[C@H](C)[C@H](CN(C)C(=O)c2cccnc2)Oc2ncc(-c3ccc(C#N)cc3)cc2C1=O	4	-15	1	-4	2
COc1cccc(S(=O)(=O)N2C[C@@H]3N[C@H](C2)C3c2ccc(-c3ccccc3OC)cc2)c1 (stereo partly specified)	-12	4	-5	.	9
CN(C)CC(=O)Nc1ccc2c(c1)[C@H]1C[C@@H](CC(=O)N3CCN(C)CC3)O[C@H](CO)[C@H]1O2	1	3	?	1	.
CCS(=O)(=O)c1nc(S(=O)(=O)c2ccc(C)cc2)c(NCCCN2CCCC2=O)s1	.	84*	1	0	6
CCCC#Cc1ccc2c(c1)O[C@H](CN(C)C(=O)Nc1ccccc1F)[C@@H](C)CN([C@H](C)CO)S2(=O)=O	-1	4	-1	24	21*
CCCN(C)C[C@@H]1OCCCC[C@@H](C)Oc2ccc(NS(=O)(=O)c3c(C)noc3C)cc2C(=O)N([C@@H](C)CO)C[C@@H]1C	-4	-2	-1	.	0
CCN(CC)S(=O)(=O)c1ccc(N2CCOCC2)c(NC(=O)c2ccc3c(c2)OCCO3)c1	.	3	-3	8	2
CC(C)(C)OC(=O)C[C@H]1C/C=C\C[C@@H](CC(=O)N[C@@H](CO)Cc2ccccc2)C(=O)NC[C@H](c2ccccc2)OC1=O	-11	1	58*	6	1
CC[C@H]1c2[nH]c3ccccc3c2C[C@H]2C(=O)N(c3ccc(F)cc3)C(=O)N21	-11	-21	57*	21	0
C[C@@H]1CN([C@H](C)CO)C(=O)c2cc(NS(=O)(=O)c3ccc(F)cc3)ccc2O[C@@H](C)CCCCO[C@H]1CN(C)S(=O)(=O)c1ccc(Cl)cc1	2	3	11	-13	0
Cc1ccc(OCCSc2nc3ccccc3n2CCC(=O)O)cc1	.	6	-4	4	21*
C[C@@H]1CN([C@H](C)CO)S(=O)(=O)c2ccc(-c3ccc(F)cc3)cc2O[C@@H]1CN(C)C(=O)c1ccccc1F	-12	4	0	-16	-1
C[C@H](CO)N1C[C@H](C)[C@@H](CN(C)Cc2ccccc2)Oc2ccc(NC(=O)CCC(F)(F)F)cc2C1=O	-5	13	17	-12	-3
O=C(N[C@@H]1CC[C@@H](CCNS(=O)(=O)c2ccccc2Cl)O[C@H]1CO)c1ccccc1	10	-7	-8	1	2
O=C(O)/C=C/C(=O)c1ccc2c(c1)CCc1ccccc1-2	-21	11	29*	37	5
C[C@H](CO)N1C[C@H](C)[C@@H](CN(C)C(=O)Nc2ccc3c(c2)OCO3)OCCCC[C@H](C)Oc2ccc(NC(=O)C3CCCCC3)cc2C1=O	-4	-6	16	.	3
O=C(NCc1ccc(F)cc1)C1CCC(CNS(=O)(=O)c2cccs2)CC1 (stereo unspecified)	3	4	-2	-29	-1
CCC(=O)N1C[C@@H]2[C@H](c3ccccc31)[C@H](CO)N2C(=O)Nc1ccccc1	4	0	.	10	1
